Results from ChEMBL document CHEMBL3526009, “Breast cancer resistance protein (ABCG2) determines distribution of genistein phase II metabolites: reevaluation of the roles of ABCG2 in the disposition of genistein” (Drug Metab Dispos, 2012).

Assays:
[1] = Stability in potassium phosphate buffer at pH 7.4 up to 4 hrs; format: physicochemical; details: pH 7.4, 4 h
Summary of the method: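 Negative control run under the blood-incubation conditions but in 50 mM potassium phosphate buffer, pH 7.4, instead of blood. Genistein glucuronides (G-7-G plus G-4′-G, with aglycone) or sulfates (G-7-S plus G-4′-S, with aglycone) held at 37°C in a shaking water bath up to 4 h. Sampled at 0, 60, 120 and 240 min and read by UPLC-MS/MS.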

Blood = test: Stability in Wistar rat blood at 3 uM up to 4 hrs by UPLC-MS/MS analysis; format: ADME, tissue-based
Summary of the method: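 Genistein glucuronide mixture (G-7-G plus G-4′-G, 3 μM) with 3.8 μM genistein incubated in fresh rat whole blood, 37°C shaking water bath. Sampled at 0, 60, 120 and 240 min. Reaction stopped with acetonitrile containing daidzein internal standard. Genistein and conjugates quantified by UPLC-MS/MS using multiple reaction monitoring. n = 3.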

[2] = Drug transport in human Caco2 cells assessed as basolateral excretion of compound treated with genistein at 2 uM after 4 hrs by UPLC-MS/MS analysis in presence of BCRP inhibitor Ko143; format: ADME, cell-based; details: caco-2, 4 h
Summary of the method: (§1)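 Caco-2 TC7 monolayers on 3 μm polycarbonate inserts, used 19–22 days post-seeding (TEER ≥460 Ω/cm2). Genistein 2 or 10 μM in HBSS pH 7.4 applied apically, ±5 μM Ko143 apically; sampling both sides at 0–4 h hourly with replacement, triplicate. Genistein and four conjugates plus intracellular amounts at 4 h by UPLC-MS/MS; mass balance versus dose added.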

[3] = Drug transport in human Caco2 cells assessed as basolateral excretion of compound treated with genistein at 10 uM after 4 hrs by UPLC-MS/MS analysis in presence of BCRP inhibitor Ko143; format: ADME, cell-based; details: caco-2, 4 h; summary of the method: as §1

Stability [1] | Stability (Blood) | Drug transport [2] | Drug transport [3] | Compound
Stable | Stable | Active | Active | O=c1c(-c2ccc(OS(=O)(=O)O)cc2)coc2cc(O)cc(O)c12
Stable | Stable | Active | Active | O=c1c(-c2ccc(O)cc2)coc2cc(OS(=O)(=O)O)cc(O)c12
